ChEMBL document CHEMBL4251609, “Substrate-derived triazolo- and azapeptides as inhibitors of cathepsins K and S” (Eur J Med Chem, 2018)
Calls of active or inactive are those of the source. The calls are words filed in the database; no cut-off is given here. Starred links: 1 amine or outer side, 2 acyl side, 3 side chain; linkers in the order of their positions; H or OH if unused. Non-standard residues stand in square brackets, D forms with d. Residues, ends and D or L forms follow the SMILES beside them. Tyr(3-NO2) = N[C@@H](Cc1ccc(O)c([N+](=O)[O-])c1)C(=O)O; X1 = O=C([C@H](Cc1ccccc1)n1cc(CN[*:1])nn1)[*:2]; 4Abz = Nc1ccc(C(=O)O)cc1

Assays:
[1] = target: T1, Cathepsin K (Homo sapiens) (UniProt P43235); assay: Inhibition of human cathepsin K […] activity assessed as normalized bradykinin equivalents ratio at 1 uM pre-incubated for 15 mins before bradykinin substrate addition by competitive enzyme immunoassay (reference value: <0.5%); design: scale not given: the % may be the effect or the level left
T1 sequence (whole entry): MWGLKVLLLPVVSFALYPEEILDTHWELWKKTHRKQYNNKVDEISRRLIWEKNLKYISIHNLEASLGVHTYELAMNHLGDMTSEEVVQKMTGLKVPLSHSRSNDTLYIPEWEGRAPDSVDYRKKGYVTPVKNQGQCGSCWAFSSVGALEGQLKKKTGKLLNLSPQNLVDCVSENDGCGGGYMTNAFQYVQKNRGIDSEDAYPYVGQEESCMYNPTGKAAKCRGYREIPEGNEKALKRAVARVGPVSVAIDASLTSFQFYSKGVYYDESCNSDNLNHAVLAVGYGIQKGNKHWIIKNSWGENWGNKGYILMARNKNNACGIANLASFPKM

[2] = target: T1, Cathepsin K (Homo sapiens); assay: Inhibition of human cathepsin K […] activity assessed as normalized bradykinin equivalents ratio at 1 uM pre-incubated for 15 mins before kallidin substrate addition by competitive enzyme immunoassay (reference value: <0.5%); design: scale not given: the % may be the effect or the level left
Trypsin (Homo sapiens) [3] = target: T2, Trypsin (Homo sapiens) (UniProt P07477+P07478+P35030); assay: Inhibition of trypsin (unknown origin) incubated for 30 mins using Abz-Thr-Pro-Arg-Ser-Ala-Leu-Gln-EDDnp substrate; type: protein assay
Homo sapiens = species on record: Homo sapiens; assay: Inhibition of chymotrypsin (unknown origin) incubated for 30 mins using Abz-Thr-Pro-Phe-Ser-Gly-Gln-EDDnp substrate
[4] = target: T3, Neutrophil elastase (Homo sapiens) (UniProt P08246); assay: Inhibition of human neutrophil elastase incubated for 30 mins using Abz-Ala-Pro-Glu-Glu-Ile-Met-Arg-Arg-Gln-(3-NO2-Tyr) substrate
T3 sequence (whole entry): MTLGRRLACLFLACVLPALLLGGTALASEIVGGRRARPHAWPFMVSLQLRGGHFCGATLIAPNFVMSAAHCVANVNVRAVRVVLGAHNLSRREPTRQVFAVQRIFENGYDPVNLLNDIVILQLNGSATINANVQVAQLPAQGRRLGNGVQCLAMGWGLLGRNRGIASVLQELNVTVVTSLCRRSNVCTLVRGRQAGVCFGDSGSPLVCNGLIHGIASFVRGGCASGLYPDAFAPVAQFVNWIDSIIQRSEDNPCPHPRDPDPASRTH

[5] = target: 72 kDa type IV collagenase (Homo sapiens) (UniProt P08253); assay: Inhibition of human recombinant MMP-2 expressed in CHO cells incubated for 30 mins by Mca-Arg-Pro-Pro-Gly-Phe-Ser-Ala-Phe-Lys(Dnp) substrate; type: cell-based
[6] = target: Cathepsin D (Homo sapiens) (UniProt P07339); assay: Inhibition of human cathepsin D incubated for 30 mins using Mca-Gly-Lys-Pro-Ile-Leu-Phe-Phe-Arg-Leu-Lys(Dnp)-D-Arg-NH2 substrate
[7] = target: T4, Pro-cathepsin H (Homo sapiens) (UniProt P09668); assay: Inhibition of human cathepsin H using fluorogenic AMC-derived peptide substrate assessed as reduction in residual activity preincubated for 30 mins followed by substrate addition
T4 sequence (whole entry): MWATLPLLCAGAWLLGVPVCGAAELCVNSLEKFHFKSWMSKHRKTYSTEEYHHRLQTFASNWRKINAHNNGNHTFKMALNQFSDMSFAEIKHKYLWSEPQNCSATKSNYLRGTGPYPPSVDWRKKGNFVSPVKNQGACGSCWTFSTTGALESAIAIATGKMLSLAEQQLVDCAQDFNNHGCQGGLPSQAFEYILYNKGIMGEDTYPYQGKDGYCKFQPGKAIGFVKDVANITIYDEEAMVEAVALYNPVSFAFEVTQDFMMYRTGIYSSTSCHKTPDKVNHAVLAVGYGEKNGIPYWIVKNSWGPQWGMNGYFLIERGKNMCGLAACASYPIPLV

[8] = target: Cathepsin B (Homo sapiens) (UniProt P07858); assay: Inhibition of human cathepsin B
Trypsin (Homo sapiens) [9] = target: T2, Trypsin (Homo sapiens); assay: Substrate activity of trypsin (unknown origin) assessed as compound hydrolysis; type: protein assay
Outline: (§1)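 Compound was incubated with each protease and the incubation mixtures were analysed by RP-HPLC for proteolytic degradation of the compound.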

[10] = target: Cathepsin B (Homo sapiens) (UniProt P07858); assay: Substrate activity of human cathepsin B assessed as compound hydrolysis; outline: as §1
Cathepsin S [11] = target: T5, Cathepsin S (Homo sapiens, UniProt P25774); assay: Reversible inhibition of human cathepsin S at 20 uM preincubated for 30 mins followed by Biot-(PEG)2-Ahx-LeuValGly-DMK addition measured after 1 hr by chemiluminescence assay
Target sequence in this assay (P25774 115-331 limits assumed): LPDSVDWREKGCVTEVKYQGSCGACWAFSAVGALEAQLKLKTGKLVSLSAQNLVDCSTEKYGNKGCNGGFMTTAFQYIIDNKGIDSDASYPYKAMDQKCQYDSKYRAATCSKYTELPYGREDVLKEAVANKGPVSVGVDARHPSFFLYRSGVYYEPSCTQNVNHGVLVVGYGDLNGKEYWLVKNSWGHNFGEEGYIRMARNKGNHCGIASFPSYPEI

Cathepsin S [12] = target: T5, Cathepsin S; assay: Reversible inhibition of human cathepsin S at 20 uM in presence of excess Z-LR-AMC
Target sequence in this assay (P25774 115-331 limits assumed): as above

[13] = target: T1, Cathepsin K (Homo sapiens); assay: Inhibition of human cathepsin K […] activity at 3 uM pre-incubated for 30 mins before bradykinin substrate addition by reverse-phase chromatography
[14] = target: T1, Cathepsin K (Homo sapiens); assay: Inhibition of human cathepsin K […] activity at 100 nM pre-incubated for 30 mins before bradykinin substrate addition by reverse-phase chromatography
[15] = target: T1, Cathepsin K (Homo sapiens); assay: Inhibition of human cathepsin K […] activity at 3 uM pre-incubated for 30 mins before Abz-Arg-Pro-Pro-Gly-Phe-Ser-Pro-Phe-Arg-(3-NO2-Tyr) substrate addition by reverse-phase chromatography
[16] = target: T1, Cathepsin K (Homo sapiens); assay: Inhibition of human cathepsin K […] activity at 100 nM pre-incubated for 30 mins before Abz-Arg-Pro-Pro-Gly-Phe-Ser-Pro-Phe-Arg-(3-NO2-Tyr) substrate addition by reverse-phase chromatography
[17] = target: T1, Cathepsin K (Homo sapiens); assay: Inhibition of human cathepsin K […] activity assessed as normalized bradykinin equivalents ratio at 5 uM pre-incubated for 15 mins before bradykinin substrate addition by competitive enzyme immunoassay (reference value: <0.5%); design: scale not given: the % may be the effect or the level left
[18] = target: T1, Cathepsin K (Homo sapiens); assay: Inhibition of human cathepsin K […] activity assessed as normalized bradykinin equivalents ratio at 5 uM pre-incubated for 15 mins before kallidin substrate addition by competitive enzyme immunoassay (reference value: <0.5%); design: scale not given: the % may be the effect or the level left
Cathepsin S [19] = target: T5, Cathepsin S; assay: (§2) Reversible competitive inhibition of human cathepsin S using fluorogenic AMC-derived peptide substrate assessed as reduction in residual activity at pH 5.5 preincubated for 30 mins followed by substrate addition
Outline: (§3)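 Ki values for cathepsin S determined at pH 5.5 and again at pH 7.4, a pH at which this enzyme stays stable and active, to compare the two conditions.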
Target sequence in this assay (P25774 whole entry): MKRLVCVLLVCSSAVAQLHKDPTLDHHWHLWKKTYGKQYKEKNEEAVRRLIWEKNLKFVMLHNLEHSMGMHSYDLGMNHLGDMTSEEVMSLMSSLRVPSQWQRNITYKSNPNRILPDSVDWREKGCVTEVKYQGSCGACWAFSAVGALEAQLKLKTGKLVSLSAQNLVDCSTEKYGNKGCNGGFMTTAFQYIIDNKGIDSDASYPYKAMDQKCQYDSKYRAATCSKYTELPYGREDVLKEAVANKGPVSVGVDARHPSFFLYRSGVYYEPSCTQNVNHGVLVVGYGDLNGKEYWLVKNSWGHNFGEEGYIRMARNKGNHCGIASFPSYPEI

Cathepsin S [20] = target: T5, Cathepsin S; assay: Reversible competitive inhibition of human cathepsin S using fluorogenic AMC-derived peptide substrate assessed as reduction in residual activity at pH 7.4 preincubated for 30 mins followed by substrate addition; outline: as §3
Target sequence in this assay (P25774 whole entry): as above

Cathepsin K [21] = target: T6, Cathepsin K (Homo sapiens, UniProt P43235); assay: Reversible competitive inhibition of human cathepsin K using fluorogenic AMC-derived peptide substrate assessed as reduction in residual activity preincubated for 30 mins followed by substrate addition
T6 sequence (P43235 whole entry): T1 sequence (whole entry)
Outline: (§4)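 Inhibition constants (Ki) determined at pH 5.5, with reversibility and competitive mode also assessed.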

Procathepsin L [22] = target: T7, Procathepsin L (Homo sapiens, UniProt P07711); assay: Reversible competitive inhibition of human cathepsin L using fluorogenic AMC-derived peptide substrate assessed as reduction in residual activity preincubated for 30 mins followed by substrate addition; outline: as §4
Target sequence in this assay (P07711 whole entry): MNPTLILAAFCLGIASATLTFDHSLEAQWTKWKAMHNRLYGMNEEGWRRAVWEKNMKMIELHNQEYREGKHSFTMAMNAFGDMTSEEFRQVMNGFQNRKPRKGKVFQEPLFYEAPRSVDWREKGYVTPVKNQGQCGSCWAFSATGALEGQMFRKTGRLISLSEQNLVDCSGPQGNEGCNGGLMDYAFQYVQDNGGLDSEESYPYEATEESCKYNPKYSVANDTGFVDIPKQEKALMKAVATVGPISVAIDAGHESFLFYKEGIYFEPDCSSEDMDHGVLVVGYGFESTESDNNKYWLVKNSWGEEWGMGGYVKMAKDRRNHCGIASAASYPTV

Pro-cathepsin H = target: T8, Pro-cathepsin H (Homo sapiens, UniProt P09668); assay: Reversible competitive inhibition of human cathepsin H using fluorogenic AMC-derived peptide substrate assessed as reduction in residual activity preincubated for 30 mins followed by substrate addition
T8 sequence (P09668 whole entry): T4 sequence (whole entry)

Cathepsin K [23] = target: T6, Cathepsin K; assay: Inhibition of human cathepsin K
[24] = target: Cathepsin S (Mus musculus) (UniProt O70370); assay: Inhibition of cathepsin S in C57/Bl6 mouse spleen lysate using Z-Val-Leu-Arg-AMC as substrate at 100 uM preincubated for 30 mins followed by substrate addition; type: subcellular
[25] = target: Cathepsin B (Mus musculus) (UniProt P10605); assay: Inhibition of cathepsin B in C57/Bl6 mouse spleen lysate using Z-Arg-Arg-AMC as substrate at 100 uM preincubated for 30 mins followed by substrate addition; type: subcellular
[26] = target: T1, Cathepsin K (Homo sapiens); assay: Inhibition of human cathepsin K using fluorogenic AMC-derived peptide substrate assessed as reduction in residual activity preincubated for 30 mins followed by substrate addition
Procathepsin L [27] = target: T7, Procathepsin L; assay: Inhibition of human cathepsin L using fluorogenic AMC-derived peptide substrate assessed as reduction in residual activity preincubated for 30 mins followed by substrate addition
Target sequence in this assay (P07711 114-333 limits assumed): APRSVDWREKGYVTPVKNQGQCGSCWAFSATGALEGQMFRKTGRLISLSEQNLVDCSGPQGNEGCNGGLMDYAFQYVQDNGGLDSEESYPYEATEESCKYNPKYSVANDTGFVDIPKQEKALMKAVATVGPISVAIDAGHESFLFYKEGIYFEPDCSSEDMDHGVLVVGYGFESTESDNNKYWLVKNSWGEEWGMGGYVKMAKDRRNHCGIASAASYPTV

Cathepsin S [28] = target: T5, Cathepsin S; assay: Reversible inhibition of human cathepsin S at 600 uM preincubated for 30 mins followed by Biot-(PEG)2-Ahx-LeuValGly-DMK addition measured after 1 hr by chemiluminescence assay
Target sequence in this assay (P25774 115-331 limits assumed): as the sequence (P25774 115-331 limits assumed) above

Cathepsin S [29] = target: T5, Cathepsin S; assay: as §2; outline: as §3; remark: listed apart in the source
Target sequence in this assay (P25774 115-331 limits assumed): as above

[30] = target: Cathepsin S (Mus musculus) (UniProt O70370); assay: Inhibition of cathepsin S in C57/Bl6 mouse spleen lysate using Z-Val-Leu-Arg-AMC as substrate at 10 uM preincubated for 30 mins followed by substrate addition; type: subcellular
Cathepsin S [31] = target: T5, Cathepsin S; assay: Reversible inhibition of human cathepsin S at 600 uM in presence of excess Z-LR-AMC
Target sequence in this assay (P25774 115-331 limits assumed): as above

[32] = target: Cathepsin B (Mus musculus) (UniProt P10605); assay: Inhibition of cathepsin B in C57/Bl6 mouse spleen lysate using Z-Arg-Arg-AMC as substrate at 10 uM preincubated for 30 mins followed by substrate addition; type: subcellular
Cathepsin S [33] = target: T5, Cathepsin S; assay: Inhibition of human cathepsin S using fluorogenic AMC-derived peptide substrate assessed as reduction in residual activity preincubated for 30 mins followed by substrate addition
Target sequence in this assay (P25774 115-331 limits assumed): as above

Cathepsin S [34] = target: T5, Cathepsin S; assay: Inhibition of human cathepsin S at 300 uM preincubated for 30 mins followed by Biot-(PEG)2-Ahx-LeuValGly-DMK addition measured after 1 hr by chemiluminescence assay
Cathepsin S [35] = target: T5, Cathepsin S; assay: Reversible inhibition of human cathepsin S at 300 uM in presence of excess Z-LR-AMC

Cathepsin D (Homo sapiens), sequence (P07339 65-162 limits assumed): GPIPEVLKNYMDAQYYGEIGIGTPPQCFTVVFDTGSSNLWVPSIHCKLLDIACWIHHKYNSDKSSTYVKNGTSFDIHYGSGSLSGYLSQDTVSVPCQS
Cathepsin D (Homo sapiens), sequence (P07339 169-412 limits assumed): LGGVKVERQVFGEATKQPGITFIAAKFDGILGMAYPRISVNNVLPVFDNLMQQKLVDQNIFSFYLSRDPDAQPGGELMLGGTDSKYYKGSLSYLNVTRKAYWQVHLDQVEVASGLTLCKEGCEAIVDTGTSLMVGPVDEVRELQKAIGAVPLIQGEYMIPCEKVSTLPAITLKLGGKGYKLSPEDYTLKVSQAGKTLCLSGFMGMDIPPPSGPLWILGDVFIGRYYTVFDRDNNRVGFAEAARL
72 kDa type IV collagenase (Homo sapiens), sequence (P08253 110-660 limits assumed): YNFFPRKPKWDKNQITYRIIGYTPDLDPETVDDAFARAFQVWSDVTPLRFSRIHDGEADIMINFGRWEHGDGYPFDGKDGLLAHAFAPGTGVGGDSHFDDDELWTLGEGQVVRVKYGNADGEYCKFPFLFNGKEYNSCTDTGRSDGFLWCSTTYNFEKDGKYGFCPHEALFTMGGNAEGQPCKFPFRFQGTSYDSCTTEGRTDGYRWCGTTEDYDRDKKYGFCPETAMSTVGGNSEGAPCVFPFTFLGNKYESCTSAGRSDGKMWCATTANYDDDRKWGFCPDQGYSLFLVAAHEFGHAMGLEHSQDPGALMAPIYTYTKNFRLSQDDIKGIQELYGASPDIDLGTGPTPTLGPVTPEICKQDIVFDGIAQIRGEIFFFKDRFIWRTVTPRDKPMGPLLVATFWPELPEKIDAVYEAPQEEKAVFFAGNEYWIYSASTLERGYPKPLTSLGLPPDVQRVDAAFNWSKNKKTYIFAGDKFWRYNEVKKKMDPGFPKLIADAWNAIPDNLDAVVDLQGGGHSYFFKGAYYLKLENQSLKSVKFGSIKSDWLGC
Cathepsin B (Mus musculus), sequence (P10605 80-333 limits assumed): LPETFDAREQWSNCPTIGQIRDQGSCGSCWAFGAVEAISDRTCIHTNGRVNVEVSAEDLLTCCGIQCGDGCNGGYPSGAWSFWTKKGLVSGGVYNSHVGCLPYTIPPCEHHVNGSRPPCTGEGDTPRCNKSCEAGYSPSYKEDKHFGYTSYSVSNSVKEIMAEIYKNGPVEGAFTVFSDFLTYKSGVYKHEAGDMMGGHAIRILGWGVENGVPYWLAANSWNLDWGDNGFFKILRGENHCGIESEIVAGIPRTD

Activity [1] [%]	Activity [2] [%]	inhibition (Trypsin (Homo sapiens) [3])	inhibition (Homo sapiens)	inhibition [4]	inhibition [5]	inhibition [6]	inhibition [7]	inhibition [8]	Ki (Cathepsin K [21]) [µM]	Ki (Procathepsin L [22]) [µM]	Ki (Pro-cathepsin H)	inhibition [26]	inhibition (Procathepsin L [27])	inhibition (Cathepsin S [29])	Ki (Cathepsin S [19]; read-out: Ki) [µM]	Ki (Cathepsin S [20]; read-out: Ki) [µM]	inhibition (Cathepsin S [33])	SMILES	also measured
< 0.5	< 0.5																	CCCNC(=O)[C@H]1O[C@@H]1C(=O)N[C@H](C(=O)N1CCC[C@H]1C(=O)O)[C@@H](C)CC	
		inactive	inactive	inactive	inactive	inactive	inactive	inactive	0.8	22	Not Active							N=C(N)NCCC[C@H](NC(=O)[C@H](Cc1ccccc1)NC(=O)[C@@H]1CCCN1C(=O)[C@H](CO)NC(=O)[C@H](Cc1ccccc1)n1cc(CNC(=O)[C@@H]2CCCN2C(=O)[C@@H]2CCCN2C(=O)[C@H](CCCNC(=N)N)NC(=O)c2ccc(N)cc2)nn1)C(=O)N[C@@H](Cc1ccc(O)c([N+](=O)[O-])c1)C(N)=O (H-[4Abz]RPP[X1]SPFR[Tyr(3-NO2)]-NH2)	Activity (Trypsin (Homo sapiens) [9]): Active; Activity [10]: Active; inhibition (Cathepsin S [11]): Active; inhibition (Cathepsin S [12]): inactive; inhibition [13]: Active; inhibition [14]: Active; inhibition [15]: Active; inhibition [16]: Active; Activity [17]: 100%; Activity [18]: 100%; Ki (Cathepsin S [19]): Not Active; Ki (Cathepsin S [20]): Not Active
																		CC(C)(F)C[C@H](N[C@@H](c1ccc(-c2ccc(S(C)(=O)=O)cc2)cc1)C(F)(F)F)C(=O)NC1(C#N)CC1 [ODANACATIB]	Ki (Cathepsin K [23]): 0.00018 µM
100	100																	CC(C)C[C@H](NC(=O)[C@@H]1O[C@H]1C(=O)O)C(=O)NCCCCN=C(N)N	inhibition [24]: Active; inhibition [25]: Active
		inactive	inactive	inactive	inactive	inactive	Active	Active	0.003	0.005		Active	Active	Active	0.026	0.017	Active	CSCC[C@H](NC(=O)[C@@H]1CCCN1C(=O)[C@H](Cc1c[nH]cn1)NC(=O)[C@H](Cc1c[nH]c2ccccc12)NC(=O)[C@H](CCCNC(=N)N)NC(=O)CNC(C)=O)C(=O)NNC(=O)N[C@@H](C)C(=O)N1CCC[C@H]1C(=O)N[C@@H](Cc1c[nH]c2ccccc12)C(=O)N[C@@H](CCC(=O)O)C(=O)N[C@H](C)C(=O)N[C@H](CCCNC(=N)N)C(N)=O	inhibition (Cathepsin S [28]): Active; inhibition [30]: Active; inhibition (Cathepsin S [31]): inactive; inhibition [32]: inactive; Ki (Pro-cathepsin H; read-out: Ki): 7 µM
		inactive	inactive	inactive	inactive	inactive	inactive	inactive	10	30	Not Active	Active	Active	Active	15	42	Active	CSCC[C@H](NC(=O)[C@@H]1CCCN1C(=O)[C@H](Cc1c[nH]cn1)NC(=O)[C@H](Cc1c[nH]c2ccccc12)NC(=O)[C@H](CCCNC(=N)N)NC(=O)CNC(C)=O)C(=O)NCc1cn([C@@H](C)C(=O)N2CCC[C@H]2C(=O)N[C@@H](Cc2c[nH]c3ccccc23)C(=O)N[C@@H](CCC(=O)O)C(=O)N[C@H](C)C(=O)N[C@H](CCCNC(=N)N)C(N)=O)nn1	inhibition (Cathepsin S [34]): Active; inhibition (Cathepsin S [35]): inactive
